The text below walks through data of ChEMBL document CHEMBL3271979, “Inhibition of solid tumors by nitrosoureas. 1. Lewis lung carcinoma” (1977).

The nature of assay [1]: Antitumor activity against mouse early Lewis lung carcinoma allografted in BDF1 mouse assessed as increase in host life span at 20 mg/kg, ip administered as single dose on 1 or 2 days post-tumor implantation. It counts as functional. The settings on record: route intraperitoneal. An outline of the steps:
(§1)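 BDF1 mice (C57Blk/6 × DBA/2) implanted sc by trocar with ~40 mg Lewis lung tumor fragments from bacteriologically sterile donor tumors. Single ip dose on day 1 or 2, as a solution or suspension in water (CMC or gum acacia) or saline (HPC or Tween 80). Read-out is […]. Same-dose toxicity controls were run in nontumor-bearing mice.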

A short description of assay [2]: Antitumor activity against mouse early Lewis lung carcinoma allografted in BDF1 mouse assessed as increase in host life span at 30 mg/kg, ip administered as single dose on 1 or 2 days post-tumor implantation. The settings on record: route intraperitoneal. In kind it is functional. An outline of the steps:
as §1

Assay [3] is described as follows: Antitumor activity against mouse early Lewis lung carcinoma allografted in BDF1 mouse assessed as time delay in tumor growth at 20 mg/kg, ip administered as single dose on 1 or 2 days post-tumor implantation. In kind it is functional. Particulars: route intraperitoneal. An outline of the steps:
(§2)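 BDF1 mice (C57Blk/6 × DBA/2) implanted sc by trocar with ~40 mg Lewis lung tumor fragments from bacteriologically sterile donors. A single ip dose was given on day 1 or 2, as a solution or suspension in water or saline with suspending agent, at ≤0.5 ml. Tumors were measured by caliper at least twice weekly, with weight = ab²/2. Delay was taken as the days for the tumor to reach 1 g.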

Assay [4] is described as follows: Antitumor activity against mouse early Lewis lung carcinoma allografted in BDF1 mouse assessed as time delay in tumor growth at 30 mg/kg, ip administered as single dose on 1 or 2 days post-tumor implantation. In kind it is functional. The settings on record: route intraperitoneal. An outline of the steps:
as §2

Assay [5] can be described thus: Antitumor activity against mouse early Lewis lung carcinoma allografted in ip dosed BDF1 mouse assessed as disease cure administered as single dose on 1 or 2 days post-tumor implantation measured for 80 days post-drug treatment. In kind it is functional. In a few lines:
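BDF1 mice implanted sc by trocar with ~40 mg Lewis lung fragments from sterile donor tumors. A single ip dose was given on day 1 or 2 after implant, in water or saline vehicle. Cures were scored in animals observed for at least 80 days after treatment. Drug-toxicity controls were matched non-tumor-bearing mice monitored for body weight and deaths.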

Assay [6] is described as follows: Ratio of ED50 for antitumor activity against mouse L1210 cells allografted in ip dosed mouse to LD10 for mouse.
For assay [7], the system named is Mus musculus. Put plainly: Antitumor activity against mouse advanced Lewis lung carcinoma allografted in ip dosed BDF1 mouse assessed as complete regression of established tumor administered as single dose on day 6 or 7 post-tumor implantation. It counts as functional, organism-based. In a few lines: (§3)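 BDF1 mice (C57Blk/6 × DBA/2) implanted sc by trocar with Lewis lung tumor fragments of about 40 mg, taken only from bacteriologically sterile donor tumors. Mice bearing tumors of about 400 mg (day 6-7) were selected. Each received a single ip dose on day 7, at or below the LD10 in normal mice. Groups were of 10 mice. Tumor weight was taken from calipers as w = ab²/2, measured at least twice weekly. Matched non-tumor mice served as toxicity controls.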

A short description of assay [8]: Antitumor activity against mouse advanced Lewis lung carcinoma allografted in ip dosed BDF1 mouse assessed as increase in host lifespan administered as single dose on day 6 or 7 post-tumor implantation. In kind it is functional. In a few lines: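 Advanced Lewis lung model: about 40 mg fragments implanted sc by trocar into BDF1 mice, and mice with tumors of about 400 mg (day 6-7) selected. Tumor weight from calipers, w = ab²/2. Agent given as one ip dose in distilled water or physiological saline. Nontumor-bearing mice received matching doses as toxicity controls.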

Assay [9] in a line: Antitumor activity against mouse early Lewis lung carcinoma allografted in BDF1 mouse assessed as increase in host life span at 148 mg/kg, ip administered as single dose on 1 or 2 days post-tumor implantation. In kind it is functional. Particulars: route intraperitoneal. An outline of the steps:
as §1

Assay [10] can be described thus: Antitumor activity against mouse early Lewis lung carcinoma allografted in BDF1 mouse assessed as increase in host life span at 99 mg/kg, ip administered as single dose on 1 or 2 days post-tumor implantation. Particulars: route intraperitoneal. It counts as functional. An outline of the steps:
as §1

Assay [11] can be described thus: Antitumor activity against mouse early Lewis lung carcinoma allografted in BDF1 mouse assessed as time delay in tumor growth at 148 mg/kg, ip administered as single dose on 1 or 2 days post-tumor implantation. In kind it is functional. The settings on record: route intraperitoneal. An outline of the steps:
as §2

Assay [12] can be described thus: Antitumor activity against mouse early Lewis lung carcinoma allografted in BDF1 mouse assessed as time delay in tumor growth at 99 mg/kg, ip administered as single dose on 1 or 2 days post-tumor implantation. Particulars: route intraperitoneal. In kind it is functional. An outline of the steps: as §2
Assay [13] deals with Mus musculus. Put plainly: Antitumor activity against mouse advanced Lewis lung carcinoma allografted in BDF1 mouse assessed as disease cure at 44 mg/kg, ip administered as single dose on 7th day post-tumor implantation measured for 80 days post-drug treatment. It counts as functional, organism-based. Further details: dose 44 mg/kg. An outline of the steps: as §3
Assay [14] is described as follows: Antitumor activity against mouse advanced Lewis lung carcinoma allografted in BDF1 mouse assessed as increase in host life span at 44 mg/kg, ip administered as single dose on 7th day post-tumor implantation. It counts as functional. Particulars: route intraperitoneal. An outline of the steps:
(§4)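 BDF1 mice (C57Blk/6 × DBA/2) implanted sc by trocar with about 40 mg Lewis lung tumor fragments from bacteriologically sterile donors. Advanced-disease groups held tumors of about 400 mg by day 6-7, sized by caliper (w = ab²/2). Single ip injection on day 7, in water or saline vehicle, at or below the LD10 in normal mice. Tumors measured at least twice weekly.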

Assay [15] deals with Mus musculus. The assay is described as follows: Antitumor activity against mouse advanced Lewis lung carcinoma allografted in ip dosed BDF1 mouse assessed as disease cure administered as single dose on day 6 or 7 post-tumor implantation. It counts as functional, organism-based. An outline of the steps: as §3
Assay [16] in a line: Antitumor activity against mouse early Lewis lung carcinoma allografted in BDF1 mouse assessed as increase in host life span at 15 mg/kg, ip administered as single dose on 1 or 2 days post-tumor implantation. It counts as functional. The settings on record: route intraperitoneal. In a few lines: as §1
Assay [17] is described as follows: Antitumor activity against mouse early Lewis lung carcinoma allografted in BDF1 mouse assessed as increase in host life span at 10 mg/kg, ip administered as single dose on 1 or 2 days post-tumor implantation. In kind it is functional. Particulars: route intraperitoneal. In a few lines: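 Early disease: BDF1 mice carrying sc trocar implants of about 40 mg Lewis lung fragments. One ip dose given on day 1 or 2 after implant, in distilled water or saline, at ≤0.5 ml. Endpoints were % increase in life-span of dying animals and delay in days for the primary tumor to reach 1 g. Untreated controls served as reference.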

Assay [18] is described as follows: Antitumor activity against mouse early Lewis lung carcinoma allografted in BDF1 mouse assessed as time delay in tumor growth at 15 mg/kg, ip administered as single dose on 1 or 2 days post-tumor implantation. The settings on record: route intraperitoneal. It counts as functional. An outline of the steps: as §2
The subject of assay [19] is Mus musculus. The assay is described as follows: Antitumor activity against mouse advanced Lewis lung carcinoma allografted in BDF1 mouse assessed as disease cure at 22 mg/kg, ip administered as single dose on 7th day post-tumor implantation measured for 80 days post-drug treatment. In kind it is functional, organism-based. Also on record: dose 22 mg/kg. An outline of the steps: as §3

Assay [20] is described as follows: Antitumor activity against mouse advanced Lewis lung carcinoma allografted in BDF1 mouse assessed as increase in host life span at 22 mg/kg, ip administered as single dose on 7th day post-tumor implantation. It counts as functional. The settings on record: route intraperitoneal. In a few lines: as §4
A short description of assay [21]: Antitumor activity against mouse early Lewis lung carcinoma allografted in BDF1 mouse assessed as time delay in tumor growth at 10 mg/kg, ip administered as single dose on 1 or 2 days post-tumor implantation. In kind it is functional. The settings on record: route intraperitoneal. In a few lines:
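Sc trocar implants of about 40 mg Lewis lung fragments in BDF1 mice. A single ip injection was given on day 1 or 2, in water or physiological saline, at ≤0.5 ml. Tumor size came from caliper length and width as w = ab²/2, measured at least twice weekly. Growth delay is the extra days taken to reach 1 g, compared with untreated controls.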

Activity calls are given as the source filed them. The rule behind the calls is not given here.

As for `C[C@H]1SC[C@@H](NC(=O)N(CCCl)N=O)CS1`, the ILS (as a rule, how much longer treated animals lived than controls) at 20 mg/kg in [1] came to 0%. Besides, the ILS at 30 mg/kg in assay [2] amounted to 42%. Besides, the values for the Time in assay [3] and in [4] were 8.1 days and 18 days, respectively. In addition, the Activity in assay [5] was 10%. Besides, the Ratio in assay [6] was found to be 0.4. Also, the inhibition result in assay [7] was “inactive”. Also, in assay [8], the ILS is on record as less than 25%.

`C[C@H]1CC[C@H](NC(=O)N(CCF)N=O)CC1`: in [9], the ILS at 148 mg/kg was found to be 0%. For the same molecule, in assay [10], the ILS at 99 mg/kg stood at 34%. Also, the Time amounted to 1.4 days in assay [11] and 2.6 days in assay [12]. Moreover, the result in assay [13] and in [15] was inactive. Moreover, the ILS at 44 mg/kg in assay [14] turned out to be 94%. The Activity in assay [5] was 10%. Besides, the Ratio in [6] came out at 0.6. Further, the inhibition result in [7] is “Active”.

With `O=NN(CCCl)C(=O)NC1CSCSC1`, in assay [16], the ILS at 15 mg/kg stood at 42%. Also, the ILS at 10 mg/kg in [17] stood at 24%. The Time in assay [18] was determined as 4.5 days; in assay [21], 3.5 days. For the same molecule, the outcome in assay [19] and in assay [15] was inactive. Further, the ILS at 22 mg/kg in assay [20] came to 36%. The Activity in [5] is 10%. In [6], the Ratio worked out at 0.3. In assay [7], the inhibition entry is “Active”.
